Data reported in ChEMBL document CHEMBL1121883, “1-(Naphthylalkyl)-1H-imidazole derivatives, a new class of anticonvulsant agents” (J Med Chem, 1981).

Experiments:
Type in all cases: functional
Mus musculus [1] = assay: Protective index is defined as ND50 (i.p.) divided by MES ED50(i.p.)
How it was run: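 Ratio of ND50 from the wire traction test to MES ED50, both measured by the same route (ip or oral) in the same animals. Quantal dose-response data for each were evaluated by Litchfield-Wilcoxon.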

Mus musculus [2] = assay: Compound was evaluated for anticonvulsant activity by maximal electroshock assay(MES) in mice after ip administration; 8-16
How it was run: (§1)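 Male Hilltop ICR-derived mice (19-30 g), groups of 8-10, dosed ip with compound or aqueous vehicle. After 15 min pretreatment, a transcorneal 60-Hz, 50 mA shock was given for 0.2 s. Just before the shock, each mouse was tested on a horizontal wire (10 s). Quantal data were analysed by Litchfield-Wilcoxon to give ED50 with 95% confidence limits.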

Mus musculus [3] = assay: Dose of compound causing a neurological deficit in 50% of mice after ip administration; 19-38
How it was run: (§2)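 Traction test in male Hilltop ICR-derived mice (19-30 g, groups of 8-10) just before electroshock, 15 min after ip or 30 min after oral dosing. Mice placed on a 16-gauge, 65-cm copper wire 40 cm above the table; deficit scored as failure to stay on for 10 s. ND50 with 95% limits by Litchfield-Wilcoxon.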

Mus musculus [4] = assay: Compound was evaluated for anticonvulsant activity by maximal electroshock assay(MES) in mice after ip administration; 8-17; how it was run: as §1
Mus musculus [5] = assay: Dose of compound causing a neurological deficit in 50% of mice after ip administration; 45-89; how it was run: as §2

Row | Compound | PI (Mus musculus [1]) | ED50 (Mus musculus [2]) [mg/kg] | ND50 (Mus musculus [3]) [mg/kg] | ED50 (Mus musculus [4]) [mg/kg] | ND50 (Mus musculus [5]) [mg/kg]
1 | CCOC(Cn1ccnc1)c1ccc2ccccc2c1 (stereo unspecified) | 2.5 | 11 | 27 |  | 
2 | Cl.OC(CCn1ccnc1)c1ccc2ccccc2c1 (stereo unspecified) | 4.9 |  |  | 13 | 64
